Where “and” joins values, the source holds several entries; their conditions need not be identical. Identical values can stand only once.
Tests used:
Assay type in all cases: functional
Rattus norvegicus [1] = experiment: Efficiency is defined as net iron excretion in rats at the dose of 150 umol/kg administered subcutaneously.
Method in brief: (§1)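 Male Sprague–Dawley rats (~400 g) with bile-duct cannulas, under sodium pentobarbital (55 mg/kg ip) anesthesia, housed in metabolic cages with free water. Chelator is given as a single dose in 40% Cremophor RH-40/H2O (v/v). Bile is collected at 3-h intervals for 24 h and urine every 24 h. Iron is measured by flame atomic absorption. Efficiency = (treated minus control iron excretion)/theoretical output, as %; bile/urine split reported.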

Rattus norvegicus [2] = experiment: Efficiency is defined as net iron excretion in rats at the dose of 150 umol/kg administered perorally.; method in brief: as §1
Monkey [3] = experiment: The efficiency was calculated by averaging the iron output for 4 days before the administration of the drug, subtracting these numbers from the 2-day iron clearance after the administration of the drug at the dose of 225 umol/kg administered perorally in monkeys.
Method in brief: (§2)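 Cebus apella monkeys iron-loaded with iv iron dextran (200–300 mg Fe/kg per slow 45–60 min infusion, to about 500 mg Fe/kg), rested ≥60 days. Chelator is given in 40% Cremophor RH-40/H2O (v/v). Feces and urine are collected from 4 days before to 5 days after dosing. Iron is measured by flame atomic absorption. Efficiency = (2-day post-drug iron minus 4-day baseline average)/theoretical output, as %.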

Monkey [4] = experiment: The efficiency was calculated by averaging the iron output for 4 days before the administration of the drug, subtracting these numbers from the 2-day iron clearance after the administration of the drug at the dose of 300 umol/kg administered perorally in monkeys.; method in brief: as §2
Monkey [5] = experiment: The efficiency was calculated by averaging the iron output for 4 days before the administration of the drug, subtracting these numbers from the 2-day iron clearance after the administration of the drug at the dose of 150 umol/kg administered subcutaneously in monkeys.; method in brief: as §2
Monkey [6] = experiment: The efficiency was calculated by averaging the iron output for 4 days before the administration of the drug, subtracting these numbers from the 2-day iron clearance after the administration of the drug at the dose of 150 umol/kg administered perorally in monkeys.; method in brief: as §2
Monkey [7] = experiment: The efficiency was calculated by averaging the iron output for 4 days before the administration of the drug, subtracting these numbers from the 2-day iron clearance after the administration of the drug at the dose of 300 umol/kg administered subcutaneously in monkeys.; method in brief: as §2

| Structure (SMILES) | Efficiency (Rattus norvegicus [1]) [%] | Efficiency (Rattus norvegicus [2]) [%] | Efficiency (Monkey [3]) | Efficiency (Monkey [4]) [%] | Efficiency (Monkey [5]) [%] | Efficiency (Monkey [6]) [%] | Efficiency (Monkey [7]) [%] |
| --- | --- | --- | --- | --- | --- | --- | --- |
| O=C([C@H]1CSC(c2ncccc2O)=N1)N(O)CCOCCOCCN(O)C(=O)[C@H]1CSC(c2ncccc2O)=N1 | 20.6 | 4.6 |  |  |  |  |  |
| CC(=O)N(O)CCCCCN(O)C(=O)[C@H]1CSC(c2ncccc2O)=N1 | 8.5 | 2.8 | 3.2% and 12.8% |  |  |  |  |
| O=C(C1CSC(c2ncccc2O)=N1)N(O)Cc1ccccc1 (stereo not given) | 1.4 | 1 |  | <0.5 |  |  |  |
| O=C(c1ccccc1O)N(O)CCOCCOCCN(O)C(=O)c1ccccc1O | 0.8 | <0.5 |  |  |  |  |  |
| CN(O)C(=O)[C@H]1CSC(c2ncccc2O)=N1 | 5.3 | 3.1 |  | 13.2 | 11.7 | 6.9 |  |
| O=C(O)[C@H]1CSC(c2ncccc2O)=N1 | 1.8 | 2.4 |  | 8 |  | 4.8 | 8.3 |

Source: ChEMBL document CHEMBL1132320, “Evaluation of the desferrithiocin pharmacophore as a vector for hydroxamates” (1999)
